The test system of one test is HCT-116. Kind of test: Cytotoxicity against human HCT116 cells after 4 days by WST-1 assay. Format: functional, cell-based. The note with it: HCT-116, 96 h. In outline: (§1)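 Cells were cultured in DMEM with 10% fetal calf serum and seeded at 3000 per well. After 24 h they were treated with 100 nM to 50 μM compound, 8 replicates per concentration, for 4 days. Viability was read by WST-1 and reported as IC50.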

The nature of test [1]: Cytotoxicity against human GM637 cells after 4 days by WST-1 assay. The format is cell-based. As to conditions: GM637, 96 h. The procedure, abridged: as §1
The subject of test [2] is Mycobacterium tuberculosis. Kind of test: Antitubercular activity against Mycobacterium tuberculosis H37Rv assessed as growth inhibition after 21 days by micro-broth dilution method. Format: functional. As to conditions: 504 h.
Test [3] concerns Mycobacterium tuberculosis. In words: Antitubercular activity against Mycobacterium tuberculosis H37Rv assessed as growth inhibition. Format: functional. In outline:
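M. tuberculosis H37Rv grown at 37 °C in Middlebrook 7H9 with 0.05% Tween 80, or on 7H11 agar with OADC. Culture dilutions of about 10^5-10^6 cfu/ml were streaked onto 7H11 plates holding 0.25 µg/mL to 40 µg/mL drug. Plates were incubated at 37 °C for about 21 days, and MIC was read from visual growth.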

The values below come from ChEMBL document CHEMBL2434843, “Synthesis and evaluation of α-ketotriazoles and α,β-diketotriazoles as inhibitors of Mycobacterium tuberculosis” (Eur J Med Chem, 2013).

≈ marks a conversion by molar mass, not a printed value. Bounds are passed on as bounds.

With `O=C(Cc1ccccc1)c1cn(Cc2ccccc2)nn1`, the IC50 (with HCT-116; in test [1]) was over 50 µM throughout.

On to `Cc1cc(C)cc(Cn2cc(C(=O)Cc3ccccc3)nn2)c1`, for which the IC50 (with HCT-116; in test [1]) was over 50 µM each time.

On to `O=C(Cc1ccccc1)c1cn(Cc2ccc([N+](=O)[O-])cc2)nn1`, for which the half-maximal inhibitory concentration (IC50) (with HCT-116; in test [1]) was over 50 µM in each case.

Turning to `CCCCCCCCn1cc(C(=O)Cc2ccccc2)nn1`, the 50% inhibitory concentration (IC50) (in the test on HCT-116; in test [1]) was over 50 µM each time.

`O=C(Cc1ccc(Cl)cc1Cl)c1cn(Cc2ccccc2)nn1`: the IC50 (with HCT-116; in test [1]) was over 50 µM each time.

Take `CCCCCCCCn1cc(C(=O)Cc2ccc(Cl)cc2Cl)nn1`: the MIC in test [2] is 20.9 µM (≈ 7.7 µg/mL).

For `O=C(C(=O)c1ccc(Cl)cc1Cl)c1cn(Cc2ccccc2)nn1`, the IC50 (with HCT-116; in test [1]) was over 50 µM in each case. Also, in test [2], the MIC is 6.9 µM (≈ 2.49 µg/mL).

Turning to `CCCCCCCCc1cn(CC(=O)OCC)nn1`, the MIC in test [3] worked out at 1.9 µg/mL (≈ 7.11 µM).

For the compound `COc1cc(Cn2cc(C(=O)C(=O)c3ccccc3OC)nn2)cc(OC)c1`, the 50% inhibitory concentration (IC50) (in the test with HCT-116; in test [1]) was over 50 µM in each case. For the same compound, the MIC in test [2] stood at 21 µM (≈ 8.01 µg/mL).

For the compound `COc1ccccc1C(=O)C(=O)c1cn(Cc2ccccc2)nn1`, the IC50 (in the test with HCT-116; in test [1]) was over 50 µM in each case. For the same compound, the MIC in test [2] was 12.4 µM (≈ 4 µg/mL).

As to `COc1cc(Cn2cc(C(=O)C(=O)c3ccc([N+](=O)[O-])cc3)nn2)cc(OC)c1`, the half-maximal inhibitory concentration (IC50) (in the test with HCT-116; in test [1]) was over 50 µM in each case. Further, the MIC in test [2] came to 161 µM (≈ 64 µg/mL).

Take `O=C(C(=O)c1cn(Cc2ccccc2)nn1)c1ccc([N+](=O)[O-])cc1`: the half-maximal inhibitory concentration (IC50) (with HCT-116; in test [1]) was over 50 µM each time. Moreover, the minimal inhibitory concentration (MIC) in test [2] worked out at 95.1 µM (≈ 32 µg/mL).

As for `COC(=O)c1ccc(Cn2cc(C(=O)C(=O)c3ccc(Cl)cc3Cl)nn2)o1`, the MIC in test [2] is 39.2 µM (≈ 16 µg/mL).

As to `CCCCCCCCn1cc(C(=O)C(=O)c2ccc(Cl)cc2Cl)nn1`, the half-maximal inhibitory concentration (IC50) (in the test with HCT-116; in test [1]) was over 50 µM throughout. In test [2], the MIC was 80.7 µM (≈ 30.9 µg/mL).

Turning to `O=C(C(=O)c1ccc(Cl)cc1Cl)c1cn(C2CCCCC2)nn1`, the MIC in test [2] was determined as 43.7 µM (≈ 15.4 µg/mL).

Take `O=C(C(=O)c1ccc(Cl)cc1Cl)c1cn(CCc2ccccc2)nn1`: the IC50 (in the test on HCT-116; in test [1]) was over 50 µM each time. Moreover, the MIC in test [2] was found to be 13.4 µM (≈ 5.01 µg/mL).

In the case of `O=C(Cc1ccc(Cl)cc1Cl)c1cn(CCc2ccccc2)nn1`, in test [2], the minimum inhibitory concentration (MIC) is over 88.8 µM.

For the compound `O=C(C(=O)c1ccc(Cl)cc1Cl)c1cn(Cc2ccc([N+](=O)[O-])cc2)nn1`, the IC50 (in the test on HCT-116; in test [1]) was over 50 µM throughout. For the same compound, in test [2], the MIC is 79 µM (≈ 32 µg/mL).

Regarding `COc1cc(Cn2cc(C(=O)C(=O)c3ccc(Cl)cc3Cl)nn2)cc(OC)c1`, the IC50 (with HCT-116; in test [1]) was over 50 µM throughout. For the same compound, in test [2], the MIC came to 9.51 µM (≈ 4 µg/mL).

For `COc1ccc(CCn2cc(C(=O)C(=O)c3ccc(OC)cc3)nn2)cc1`, the minimal inhibitory concentration (MIC) in test [2] was over 87.6 µM.

For the compound `COc1ccc(CCn2cc(C(=O)Cc3ccc(OC)cc3)nn2)cc1`, in test [2], the MIC was over 91.1 µM.

With `COc1ccc(C(=O)C(=O)c2cn(CCc3ccccc3)nn2)cc1`, the IC50 (in the test with HCT-116; in test [1]) was over 50 µM each time. Besides, the minimum inhibitory concentration (MIC) in test [2] is over 95.4 µM.

On to `COc1ccc(CC(=O)c2cn(CCc3ccccc3)nn2)cc1`, for which, in test [2], the minimum inhibitory concentration (MIC) is over 112 µM.

On to `COc1ccc(C(=O)C(=O)c2cn(Cc3ccccc3)nn2)cc1`, for which the 50% inhibitory concentration (IC50) (in the test with HCT-116; in test [1]) was over 50 µM each time. Further, the MIC in test [2] turned out to be 7.6 µM (≈ 2.44 µg/mL).

Regarding `CCCCCCCCn1cc(C(=O)C(=O)c2ccccc2)nn1`, the minimal inhibitory concentration (MIC) in test [2] was 51 µM (≈ 16 µg/mL).

In the case of `Cc1cc(C)cc(Cn2cc(C(=O)C(=O)c3ccccc3)nn2)c1`, the 50% inhibitory concentration (IC50) (with HCT-116; in test [1]) was over 50 µM throughout. Besides, the MIC in test [2] is 50 µM (≈ 16 µg/mL).

Regarding `O=C(C(=O)c1cn(Cc2ccc([N+](=O)[O-])cc2)nn1)c1ccccc1`, the IC50 (with HCT-116; in test [1]) was over 50 µM throughout. The minimum inhibitory concentration (MIC) in test [2] came to 11.9 µM (≈ 4 µg/mL).

`COc1cc(Cn2cc(C(=O)C(=O)c3ccccc3)nn2)cc(OC)c1`: the IC50 (in the test on HCT-116; in test [1]) was over 50 µM each time. Further, in test [2], the MIC was found to be 11.4 µM (≈ 4 µg/mL).

With `O=C(C(=O)c1cn(Cc2ccccc2)nn1)c1ccccc1`, the IC50 (in the test with HCT-116; in test [1]) was over 50 µM in each case. The minimal inhibitory concentration (MIC) in test [2] was 172 µM (≈ 50 µg/mL).

As for `NNC(=O)c1ccncc1` [ISONIAZID], the minimum inhibitory concentration (MIC) in test [2] was determined as 0.4 µM (≈ 0.0549 µg/mL).
